This is an account of results in ChEMBL document CHEMBL4004857, “Synthesis and biological evaluation of novel pyrazolic chalcone derivatives as novel hepatocellular carcinoma therapeutics” (Eur J Med Chem, 2017).

pIC50: −log10 of the molar value. Calls of active or inactive are those of the source. No cut-off for these calls is given here.

The subject of one assay is MCF7. Description: Cytotoxicity against human MCF7 cells assessed as growth inhibition after 72 hrs by SRB assay. The class given is functional, cell-based. As to conditions: MCF7, 72 h. The essentials:
(§1)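 Cells seeded at 2000–3000 per well and grown 24 h at 37C, then treated in triplicate with compounds dissolved in DMSO over a 40–0.3 range for 72 h. Cells were fixed with 10% TCA for 1 h, stained with 0.4% SRB in 1% acetic acid, washed with 1% acetic acid and air-dried. Bound dye was solubilized in 10 mM Tris base and read at 515 nm. % inhibition and IC50 were calculated against DMSO-only controls.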
On the technique in general: In SRB staining, fixed cells bind dye roughly in proportion to their protein.
The pIC50 is the IC50 on a negative log10 scale, so that one unit is a factor of ten. Take `O=C(/C=C/c1cn(-c2ccccc2)nc1-c1cccnc1)c1ccc2c(c1)OCO2`: the pIC50 was 5.25.
Regarding `O=C(/C=C/c1cn(-c2ccccc2)nc1-c1ccc2c(c1)OCO2)c1ccsc1`, the pIC50 is 5.31.
Take `COc1ccc(C(=O)/C=C/c2cn(-c3ccccc3)nc2-c2ccc3c(c2)OCO3)c(OC)c1`: the pIC50 is 4.84.
On to `Nc1nc(Cl)nc2c1ncn2[C@H]1C[C@H](O)[C@@H](CO)O1` [CLADRIBINE], for which the pIC50 is 5.70.
In the case of `O=C(/C=C/c1cn(-c2ccccc2)nc1-c1ccncc1)c1ccsc1`, the pIC50 is 5.82.
As for `COc1ccc(C(=O)/C=C/c2cn(-c3ccccc3)nc2-c2ccsc2)cc1OC`, the pIC50 is 5.55.
On to `O=C(/C=C/c1cn(-c2ccccc2)nc1-c1ccncc1)c1cc[nH]c1`, for which the pIC50 is 4.87.
Regarding `COc1cc(C(=O)/C=C/c2cn(-c3ccccc3)nc2-c2ccncc2)cc(OC)c1OC`, the pIC50 was 5.46.
Still for that read-out and setting: with `COc1ccc(C(=O)/C=C/c2cn(-c3ccccc3)nc2-c2cccnc2)c(OC)c1` the figure was 5.64; with `COc1ccc(C(=O)/C=C/c2cn(-c3ccccc3)nc2-c2ccc3c(c2)OCO3)cc1OC`, 4.93; with `COc1cc(OC)c(C(=O)/C=C/c2cn(-c3ccccc3)nc2-c2ccc3c(c2)OCO3)c(OC)c1`, 4.94.
For the compound `O=C(/C=C/c1cn(-c2ccccc2)nc1-c1cccnc1)c1ccccc1`, the pIC50 is 5.39.
On the same count and under the same terms, with `COc1ccc(OC)c(C(=O)/C=C/c2cn(-c3ccccc3)nc2-c2ccc3c(c2)OCO3)c1` the figure was 5.24.
With `COc1ccc(OC)c(C(=O)/C=C/c2cn(-c3ccccc3)nc2-c2ccsc2)c1`, the pIC50 was 6.40.
Take `COc1cc(OC)c(C(=O)/C=C/c2cn(-c3ccccc3)nc2-c2ccsc2)c(OC)c1`: the pIC50 is 5.57.
For the compound `O=C(/C=C/c1cn(-c2ccccc2)nc1-c1cccnc1)c1ccsc1`, the pIC50 was 6.30.
On to `O=C(/C=C/c1cn(-c2ccccc2)nc1-c1ccc2c(c1)OCO2)c1ccc2c(c1)OCO2`, for which the pIC50 was 4.76.
For the compound `O=C(/C=C/c1cn(-c2ccccc2)nc1-c1ccsc1)c1ccc2c(c1)OCO2`, the pIC50 is 5.28.
Still for that read-out and setting: with `COc1ccc(C(=O)/C=C/c2cn(-c3ccccc3)nc2-c2ccncc2)c(OC)c1OC` the figure was 5.48; with `COc1ccc(C(=O)/C=C/c2cn(-c3ccccc3)nc2-c2cccnc2)c(OC)c1OC`, 5.85.

For a further assay, the system named is HCT-116. Description: Cytotoxicity against human HCT116 cells assessed as growth inhibition after 72 hrs by SRB assay. As to conditions: HCT-116, 72 h. The class given is functional, cell-based. In short, it runs like this:
as §1
For the compound `O=C(/C=C/c1cn(-c2ccccc2)nc1-c1cccnc1)c1ccc2c(c1)OCO2`, the pIC50 is 5.74.
As for `O=C(/C=C/c1cn(-c2ccccc2)nc1-c1ccc2c(c1)OCO2)c1ccsc1`, the pIC50 was 5.05.
The same measure, in the same setting: then `COc1ccc(C(=O)/C=C/c2cn(-c3ccccc3)nc2-c2ccc3c(c2)OCO3)c(OC)c1`, with 5.07.
As for `Nc1nc(Cl)nc2c1ncn2[C@H]1C[C@H](O)[C@@H](CO)O1` [CLADRIBINE], the pIC50 was 6.52.
Take `O=C(/C=C/c1cn(-c2ccccc2)nc1-c1ccncc1)c1ccsc1`: the pIC50 was 5.96.
With `COc1ccc(C(=O)/C=C/c2cn(-c3ccccc3)nc2-c2ccsc2)cc1OC`, the pIC50 was 5.80.
On the same count and under the same terms, then `O=C(/C=C/c1cn(-c2ccccc2)nc1-c1ccncc1)c1cc[nH]c1`, with 4.80.
Regarding `COc1cc(C(=O)/C=C/c2cn(-c3ccccc3)nc2-c2ccncc2)cc(OC)c1OC`, the pIC50 is 6.52.
As for `COc1ccc(C(=O)/C=C/c2cn(-c3ccccc3)nc2-c2cccnc2)c(OC)c1`, the pIC50 is 5.89.
The same measure, in the same setting: then `COc1ccc(C(=O)/C=C/c2cn(-c3ccccc3)nc2-c2ccc3c(c2)OCO3)cc1OC`, with 4.94; and `COc1cc(OC)c(C(=O)/C=C/c2cn(-c3ccccc3)nc2-c2ccc3c(c2)OCO3)c(OC)c1`, with 4.97; and `O=C(/C=C/c1cn(-c2ccccc2)nc1-c1cccnc1)c1ccccc1`, with 5.70.
`COc1ccc(OC)c(C(=O)/C=C/c2cn(-c3ccccc3)nc2-c2ccc3c(c2)OCO3)c1`: the pIC50 is 5.89.
The same measure, in the same setting: then `COc1ccc(OC)c(C(=O)/C=C/c2cn(-c3ccccc3)nc2-c2ccsc2)c1`, with 5.47; and `COc1cc(OC)c(C(=O)/C=C/c2cn(-c3ccccc3)nc2-c2ccsc2)c(OC)c1`, with 5.28.
For the compound `O=C(/C=C/c1cn(-c2ccccc2)nc1-c1cccnc1)c1ccsc1`, the pIC50 was 5.89.
On the same count and under the same terms, with `O=C(/C=C/c1cn(-c2ccccc2)nc1-c1ccc2c(c1)OCO2)c1ccc2c(c1)OCO2` the figure was 4.57.
Regarding `O=C(/C=C/c1cn(-c2ccccc2)nc1-c1ccsc1)c1ccc2c(c1)OCO2`, the pIC50 is 4.91.
Turning to `COc1ccc(C(=O)/C=C/c2cn(-c3ccccc3)nc2-c2ccncc2)c(OC)c1OC`, the pIC50 was 5.89.
The same measure, in the same setting: with `COc1ccc(C(=O)/C=C/c2cn(-c3ccccc3)nc2-c2cccnc2)c(OC)c1OC` the figure was 5.96.

The next assay concerns Huh-7. Description: Cytotoxicity against human HuH7 cells assessed as growth inhibition after 72 hrs by SRB assay. The class given is functional, cell-based. As to conditions: Huh-7, 72 h. In short, it runs like this:
as §1
In the case of `O=C(/C=C/c1cn(-c2ccccc2)nc1-c1cccnc1)c1ccc2c(c1)OCO2`, the pIC50 was 5.17.
On to `O=C(/C=C/c1cn(-c2ccccc2)nc1-c1ccc2c(c1)OCO2)c1ccsc1`, for which the pIC50 was 5.49.
Turning to `COc1ccc(C(=O)/C=C/c2cn(-c3ccccc3)nc2-c2ccc3c(c2)OCO3)c(OC)c1`, the pIC50 was 4.72.
As to `Nc1nc(Cl)nc2c1ncn2[C@H]1C[C@H](O)[C@@H](CO)O1` [CLADRIBINE], the pIC50 is 5.74.
The same measure, in the same setting: with `O=C(/C=C/c1cn(-c2ccccc2)nc1-c1ccncc1)c1ccsc1` the figure was 5.66.
As to `COc1ccc(C(=O)/C=C/c2cn(-c3ccccc3)nc2-c2ccsc2)cc1OC`, the pIC50 is 5.54.
Take `O=C(/C=C/c1cn(-c2ccccc2)nc1-c1ccncc1)c1cc[nH]c1`: the pIC50 is 4.54.
For `COc1cc(C(=O)/C=C/c2cn(-c3ccccc3)nc2-c2ccncc2)cc(OC)c1OC`, the pIC50 was 5.46.
As to `COc1ccc(C(=O)/C=C/c2cn(-c3ccccc3)nc2-c2cccnc2)c(OC)c1`, the pIC50 was 5.62.
As for `COc1ccc(C(=O)/C=C/c2cn(-c3ccccc3)nc2-c2ccc3c(c2)OCO3)cc1OC`, the pIC50 is 4.81.
For `COc1cc(OC)c(C(=O)/C=C/c2cn(-c3ccccc3)nc2-c2ccc3c(c2)OCO3)c(OC)c1`, the pIC50 was 5.17.
On the same count and under the same terms, then `O=C(/C=C/c1cn(-c2ccccc2)nc1-c1cccnc1)c1ccccc1`, with 5.64; and `COc1ccc(OC)c(C(=O)/C=C/c2cn(-c3ccccc3)nc2-c2ccc3c(c2)OCO3)c1`, with 5.21.
Still for that read-out and setting: with `COc1ccc(OC)c(C(=O)/C=C/c2cn(-c3ccccc3)nc2-c2ccsc2)c1` the figure was 5.68; with `COc1cc(OC)c(C(=O)/C=C/c2cn(-c3ccccc3)nc2-c2ccsc2)c(OC)c1`, 5.21; with `O=C(/C=C/c1cn(-c2ccccc2)nc1-c1cccnc1)c1ccsc1`, 5.77.
Consider `O=C(/C=C/c1cn(-c2ccccc2)nc1-c1ccc2c(c1)OCO2)c1ccc2c(c1)OCO2`, for which the pIC50 was 5.00.
Regarding `O=C(/C=C/c1cn(-c2ccccc2)nc1-c1ccsc1)c1ccc2c(c1)OCO2`, the pIC50 is 4.65.
Turning to `COc1ccc(C(=O)/C=C/c2cn(-c3ccccc3)nc2-c2ccncc2)c(OC)c1OC`, the pIC50 was 5.43.
With `COc1ccc(C(=O)/C=C/c2cn(-c3ccccc3)nc2-c2cccnc2)c(OC)c1OC`, the pIC50 is 5.64.

The species named for a further assay is Homo sapiens. The experiment in a line: Inhibition of tubulin polymerization (unknown origin).
Details: not given
For the compound `O=C(/C=C/c1cn(-c2ccccc2)nc1-c1cccnc1)c1ccc2c(c1)OCO2`, the inhibition entry was “inactive”.
With `O=C(/C=C/c1cn(-c2ccccc2)nc1-c1ccc2c(c1)OCO2)c1ccsc1`, the inhibition entry is “inactive”.
Still for that read-out and setting: with `COc1ccc(C(=O)/C=C/c2cn(-c3ccccc3)nc2-c2ccc3c(c2)OCO3)c(OC)c1` the entry was “inactive”; with `O=C(/C=C/c1cn(-c2ccccc2)nc1-c1ccncc1)c1ccsc1`, “inactive”.
Turning to `COc1ccc(C(=O)/C=C/c2cn(-c3ccccc3)nc2-c2ccsc2)cc1OC`, the inhibition entry was “inactive”.
With `O=C(/C=C/c1cn(-c2ccccc2)nc1-c1ccncc1)c1cc[nH]c1`, the inhibition entry was “inactive”.
Turning to `COc1cc(C(=O)/C=C/c2cn(-c3ccccc3)nc2-c2ccncc2)cc(OC)c1OC`, the inhibition result was “inactive”.
The same measure, in the same setting: then `COc1ccc(C(=O)/C=C/c2cn(-c3ccccc3)nc2-c2cccnc2)c(OC)c1`, with “inactive”; and `COc1ccc(C(=O)/C=C/c2cn(-c3ccccc3)nc2-c2ccc3c(c2)OCO3)cc1OC`, with “inactive”.
On the same count and under the same terms, with `COc1cc(OC)c(C(=O)/C=C/c2cn(-c3ccccc3)nc2-c2ccc3c(c2)OCO3)c(OC)c1` the entry was “inactive”; with `O=C(/C=C/c1cn(-c2ccccc2)nc1-c1cccnc1)c1ccccc1`, “inactive”.
`COc1ccc(OC)c(C(=O)/C=C/c2cn(-c3ccccc3)nc2-c2ccc3c(c2)OCO3)c1`: the inhibition result is “inactive”.
For the compound `COc1ccc(OC)c(C(=O)/C=C/c2cn(-c3ccccc3)nc2-c2ccsc2)c1`, the inhibition entry was “inactive”.
As for `COc1cc(OC)c(C(=O)/C=C/c2cn(-c3ccccc3)nc2-c2ccsc2)c(OC)c1`, the inhibition result is “inactive”.
As to `O=C(/C=C/c1cn(-c2ccccc2)nc1-c1cccnc1)c1ccsc1`, the inhibition entry was “inactive”.
Same read-out and setting: then `O=C(/C=C/c1cn(-c2ccccc2)nc1-c1ccc2c(c1)OCO2)c1ccc2c(c1)OCO2`, with “inactive”; and `O=C(/C=C/c1cn(-c2ccccc2)nc1-c1ccsc1)c1ccc2c(c1)OCO2`, with “inactive”.
As for `COc1ccc(C(=O)/C=C/c2cn(-c3ccccc3)nc2-c2ccncc2)c(OC)c1OC`, the inhibition result is “inactive”.
For `COc1ccc(C(=O)/C=C/c2cn(-c3ccccc3)nc2-c2cccnc2)c(OC)c1OC`, the inhibition result is “inactive”.
